Reference: paper PMC9668306 (Science Advances, 2022)
“Also recorded” adds a separate entry of the source.

Experiments:
[1] = cited from earlier work
[2] = Tolerability, intravenous cohort; format: in vivo, C57BL/6/CES1-/- mice
Procedure, shortened: (§1)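 EL4 cells (0.3 × 10^6) were given s.c. in the right flank. At a mean tumour volume of about 400 mm3, mice were randomised (n = 8) to vehicle, parent drug 1 mg/kg or test compound 1 mg/kg DON equivalent, i.v., 5 days/week for 2 weeks. Tumour volume (calipers, […]), body weight and mortality were tracked; euthanasia followed IACUC tumour-volume or weight-loss guidelines.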

[3] = system: EL4 tumors; assay: Antitumor efficacy, intravenous cohort, EL4 tumors; format: in vivo, C57BL/6/CES1-/- mice; conditions: 1 mg/kg DON eq. intravenously, 5 days per week for 2 weeks
Procedure, shortened: as §1

[4] = GI histopathology and scoring; format: in vivo, C57BL/6/CES1-/- mice; conditions: for GI histology (in words): 1 mg/kg DON eq. IV, end of treatment
[5] = system: P493B lymphoma cells; assay: P493B lymphoma cell viability assay; format: cell-based; conditions: 72 h
[6] = target: T1, GLS-1 (Mus musculus, UniProt D3Z7P3); assay: Tumor target engagement: tumor GLS-1 activity; format: in vivo, C57BL/6/CES1-/- mice; conditions: EL4 tumor, 1 hour after s.c. dose
T1 sequence (D3Z7P3 55-674): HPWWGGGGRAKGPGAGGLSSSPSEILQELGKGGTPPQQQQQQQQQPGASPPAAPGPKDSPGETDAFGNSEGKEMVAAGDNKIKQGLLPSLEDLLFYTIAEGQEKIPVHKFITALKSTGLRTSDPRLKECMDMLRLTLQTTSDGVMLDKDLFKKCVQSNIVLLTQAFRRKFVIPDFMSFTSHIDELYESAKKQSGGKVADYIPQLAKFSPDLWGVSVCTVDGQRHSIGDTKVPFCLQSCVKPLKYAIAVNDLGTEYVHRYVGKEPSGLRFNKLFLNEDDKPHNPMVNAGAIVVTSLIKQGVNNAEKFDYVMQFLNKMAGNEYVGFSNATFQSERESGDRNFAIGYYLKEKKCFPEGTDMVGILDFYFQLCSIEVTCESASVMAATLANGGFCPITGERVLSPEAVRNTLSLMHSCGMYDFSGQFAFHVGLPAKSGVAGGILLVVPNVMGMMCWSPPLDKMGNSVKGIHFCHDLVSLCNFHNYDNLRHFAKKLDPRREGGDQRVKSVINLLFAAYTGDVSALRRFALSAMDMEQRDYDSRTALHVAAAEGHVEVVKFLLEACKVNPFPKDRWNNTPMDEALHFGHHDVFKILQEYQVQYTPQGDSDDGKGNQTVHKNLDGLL
Procedure, shortened: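 Test compound was dosed s.c. to EL4 tumor-bearing CES1−/− mice, and tumors were harvested 1 h post-dose. Tumor GLS-1 activity was quantified with a radiolabel-based enzymatic assay.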

[7] = system: FGAR; assay: Tumor target engagement: tumor FGAR; format: in vivo, C57BL/6/CES1-/- mice; conditions: EL4 tumor, 1 hour after s.c. dose (DRP-104 2.6 mg/kg, DON 0.3 mg/kg)
[8] = target: T2, glutaminase enzyme (GLS-1) (Homo sapiens, UniProt O94925); assay: GLS-1 inhibition, [3H]-glutamine radiolabel enzymatic assay; format: biochemical
T2 sequence (O94925 55-669): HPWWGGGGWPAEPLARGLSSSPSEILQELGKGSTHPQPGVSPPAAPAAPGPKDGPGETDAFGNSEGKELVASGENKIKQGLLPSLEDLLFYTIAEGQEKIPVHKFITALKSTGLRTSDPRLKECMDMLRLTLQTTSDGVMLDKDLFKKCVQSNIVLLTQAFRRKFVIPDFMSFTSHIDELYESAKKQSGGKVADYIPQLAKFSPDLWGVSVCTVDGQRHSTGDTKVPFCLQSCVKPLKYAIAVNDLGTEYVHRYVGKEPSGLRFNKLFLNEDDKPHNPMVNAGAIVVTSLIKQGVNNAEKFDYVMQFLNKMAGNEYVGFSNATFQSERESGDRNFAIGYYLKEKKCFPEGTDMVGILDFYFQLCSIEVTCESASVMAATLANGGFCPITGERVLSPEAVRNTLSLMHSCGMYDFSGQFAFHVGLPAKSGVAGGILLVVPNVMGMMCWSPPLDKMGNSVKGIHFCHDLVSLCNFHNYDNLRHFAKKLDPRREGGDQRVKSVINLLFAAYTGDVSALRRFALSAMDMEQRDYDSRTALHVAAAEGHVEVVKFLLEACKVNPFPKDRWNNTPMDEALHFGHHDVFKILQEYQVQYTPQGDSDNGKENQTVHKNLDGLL

[9] = Complete blood count; format: in vivo, C57BL/6/CES1-/- mice; conditions: Avg of 3 animals, 1 mg/kg (eq.) iv, normal range 1.06-56.08
Procedure, shortened: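 In the EL4 i.v. cohort (vehicle, parent drug or test compound at 1 mg/kg DON equivalent, 5 days/week for 2 weeks), mice remaining at the end of treatment were sacrificed and blood was collected for a complete blood count.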

[10] = 31 of 47 patients who received 2 weeks or more of DON therapy; cited from earlier work
[11] = Intestinal S9 fraction stability and DON release; format: in vitro ADME; conditions: human
Procedure, shortened: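 Test compound at 10 μM was incubated with intestinal S9 fraction (final protein 1 mg/ml) at 37°C on an orbital shaker for 1 h, in triplicate. Reactions were quenched with three volumes of acetonitrile containing internal standard.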

[12] = Plasma stability, WT mouse plasma; format: in vitro ADME, WT C57BL/6 mouse; conditions: C57BL/6, mouse
[13] = system: MC38 tumors; assay: CD8 depletion study, MC38 tumors; format: in vivo, C57BL/6/CES1-/- mice; conditions: MC38, CD8+ T cell-depleting antibodies versus isotype
Procedure, shortened: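 MC38-bearing CES1−/− mice received anti-mouse CD8β (clone 53-5.8) or rat IgG1 isotype (clone HRPN), 5 mg/kg, the day before implantation, the day after and weekly thereafter; depletion was checked by flow cytometry. Test compound was given at 0.3 mg/kg DON equivalent s.c., 5 days/week, and individual tumour growth was followed.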

[14] = Body weight in MC38 anti-PD-1 combination study; format: in vivo, C57BL/6/CES1-/- mice; conditions: MC38 tumor-bearing mice, throughout the experiment
[15] = system: EL4 tumors; assay: Antitumor efficacy, subcutaneous dosing cohort, EL4 tumors; format: in vivo, C57BL/6/CES1-/- mice; conditions: 0.1, 0.3 and 1 mg/kg DON eq. subcutaneously, 5 days per week
Procedure, shortened: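 EL4 mouse lymphoma cells (0.3 × 10^6) were injected s.c. into the right flank of male and female C57BL/6/CES1−/− mice aged 6–8 weeks (25–30 g). Test compound was given s.c. at 0.1, 0.3 or 1 mg/kg DON equivalent, 5 days/week. Tumor length and width were measured by caliper, with volume = […]. Body weight and GI histology were tracked in parallel.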

[16] = Tolerability, subcutaneous dosing cohort; format: in vivo, C57BL/6/CES1-/- mice; conditions: 0.1, 0.3 and 1 mg/kg DON eq. subcutaneously
Procedure, shortened: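 EL4 tumour-bearing CES1−/− mice (0.3 × 10^6 cells s.c., right flank) received test compound at 0.1, 0.3 or 1 mg/kg DON equivalent s.c., 5 days/week. Tumour volume and body weight were recorded during dosing, with GI histology assessed alongside.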

[17] = system: EL4 tumors; assay: 13C5-glutamine flux analysis in EL4 tumors; format: in vivo, CES1-/- mice; conditions: 0.3 mg/kg DON eq. s.c., vehicle 19.99%
[18] = PK of DRP-104, DON and M1 in EL4 tumor-bearing mice; format: in vivo, C57BL/6/CES1-/- mice; conditions: for intact DRP-104 concentration: BLQ = below the limit of quantitation
[19] = DRP-104 stability in EL4 tumor homogenate with protease/esterase inhibitors; format: in vitro ADME, mouse; conditions: no inhibitor, time 1 h
[20] = target: T3, recombinant CES1 enzyme (Homo sapiens, UniProt P23141); assay: Recombinant CES1 enzyme stability; format: in vitro ADME; conditions: 20 μM, enzyme 10 μg/ml, up to 3 hours
T3 sequence (P23141 18-567): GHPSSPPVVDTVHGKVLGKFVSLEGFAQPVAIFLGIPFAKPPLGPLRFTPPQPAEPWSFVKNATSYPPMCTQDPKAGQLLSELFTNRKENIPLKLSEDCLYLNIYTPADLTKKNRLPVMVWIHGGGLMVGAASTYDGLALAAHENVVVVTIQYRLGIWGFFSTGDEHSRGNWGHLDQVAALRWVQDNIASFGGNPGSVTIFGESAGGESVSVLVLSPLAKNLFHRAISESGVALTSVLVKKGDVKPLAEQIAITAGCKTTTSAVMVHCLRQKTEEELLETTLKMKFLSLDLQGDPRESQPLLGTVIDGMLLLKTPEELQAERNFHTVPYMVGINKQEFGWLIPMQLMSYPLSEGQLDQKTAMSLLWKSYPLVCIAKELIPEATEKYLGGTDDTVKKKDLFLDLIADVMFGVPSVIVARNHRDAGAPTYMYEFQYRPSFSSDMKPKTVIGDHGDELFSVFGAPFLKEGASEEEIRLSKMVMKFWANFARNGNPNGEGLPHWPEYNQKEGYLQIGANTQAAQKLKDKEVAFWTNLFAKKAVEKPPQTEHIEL

[21] = Metabolite identification; format: in vitro ADME, mouse; conditions: 60-min incubation
[22] = GI tissue homogenate stability and DON release; format: in vitro ADME, C57BL/6/CES1-/- mouse; conditions: C57BL/6/CES1-/-, mouse, GI tissue (jejunum) homogenate, pH 7.4
[23] = system: MC38 tumors; assay: Anti-PD-1 combination study, MC38 tumors; format: in vivo, C57BL/6/CES1-/- mice; conditions: MC38 tumor-bearing mice, same regimens
Procedure, shortened: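 Mice (4 male, 3 female per group, n = 7) got 5 × 10^5 MC38 cells s.c. in the right flank and were randomised at about 400 mm3 (about day 10). Arms: vehicle; anti-PD-1 100 μg i.p. on days 10, 12, 14 and 16; test compound 0.8 mg/kg s.c., 5 days/week for 4 weeks; combination. Endpoint: tumour >4000 mm3, ulceration, necrosis or functional deficit.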

[24] = Plasma stability, human plasma; format: in vitro ADME; conditions: % remaining at 60 minutes, 37°C

Structure (SMILES): COc1ccc(/C=C\c2cc(OC)c(OC)c(OC)c2)cc1OP(=O)(O)O [CA4P, combretastatin A4 phosphate]
- tumor versus plasma delivery (in words) [1]: two- to threefold

Structure (SMILES): [N-]=[N+]=CC(=O)CC[C@H](N)C(=O)O [DON, 6-Diazo-5-oxo-L-norleucine, reference compound]
- body weight reduction ([2]; 1 mg/kg intravenously, 5 days per week for 2 weeks): 20 to 30%
- mice that required euthanasia based on IACUC weight loss guidelines ([2]; 1 mg/kg intravenously, 5 days/week for 2 weeks): 63%
- tumor response (in words) [3]: complete regression of the tumor
- GI histology (in words) [4]: severe GI toxicity
- EC50 [5]: 4 ± 0.6 µM
- tumor GLS-1 activity versus vehicle (in words) [6]: significant inhibition of tumor GLS-1 activity
- tumor FGAR increase versus vehicle [7]: > 80 fold
- IC50 [8]: 10 ± 0.3 µM
- WBC [9]: 0.93 ± 0.18 K/uL
- patients with stable disease or regression [10]: 66%

Structure (SMILES): CC(=O)N[C@@H](Cc1c[nH]c2ccccc12)C(=O)N[C@@H](CCC(=O)C=[N+]=[N-])C(=O)OC(C)C [DRP-104, isopropyl(S)-2-((S)-2-acetamido-3-(1H-indol-3-yl)-propanamido)-6-diazo-5-oxo-hexanoate]
- remaining at 1 h, 10 μM [11]: 0%
- deaths (in words) ([2]; 1 mg/kg DON eq. intravenously): no deaths were observed
- body weight (in words) ([2]; 1 mg/kg DON eq. intravenously, 5 days per week for 2 weeks): maintained their body weight
- remaining at 1 h, 20 μM [12]: 0%
- dependence of efficacy on CD8+ T cells (in words) [13]: completely dependent
- effect on body weight (in words) [14]: no substantial effect on body weight
- tumor growth (in words) [15]: dose-dependent inhibition of tumor growth; also recorded: complete tumor regression at the higher two doses
- tumor response (in words) [3]: complete regression of the tumor
- GI histology (in words) [4]: improvement in all these parameters
- GI morphology (in words) ([4]; 1 mg/kg DON eq. subcutaneously): mild lymphocytic infiltration
- GI morphology (in words) ([4]; 0.1 and 0.3 mg/kg DON eq. subcutaneously): normal
- EC50 [5]: 10 ± 1.9 µM
- overt toxicity (in words) [16]: No overt signs of toxicity
- M+5 isotopologue share of the total glutamate pool [17]: 14.66%
- tumor GLS-1 activity versus vehicle (in words) [6]: significant inhibition of tumor GLS-1 activity
- intact DRP-104 concentration ([18]; GI tissue): no DRP-104 was observed
- AUC0-t ([18]; plasma, after DRP-104 2.6 mg/kg s.c., 2.6 mg/kg): 0.65 nmol hour/ml or nmol hour/g
- intact DRP-104 concentration ([18]; tumor): no DRP-104 was observed
- % DRP-104 remaining [19]: 0%
- metabolism by recombinant CES1 (in words) [20]: CES1 was capable of metabolizing DRP-104 to M1 metabolite
- tumor FGAR increase versus vehicle [7]: > 80 fold
- metabolites found (MET-ID) ([21]; GI tissue homogenate): only the M1 metabolite
- metabolites found (MET-ID) ([21]; tumor homogenate): both DON and M1 metabolite
- inhibition of GLS-1 (in words) ([8]; intact compound): inactive
- remaining at 1 h, 20 μM [22]: 0%
- survival (in words) [23]: enhanced survival compared to vehicle
- remaining at 1 h, 20 μM [24]: > 90%

Structure (SMILES): CCCCCOC(=O)Nc1nc(=O)n([C@@H]2O[C@H](C)[C@@H](O)[C@H]2O)cc1F [capecitabine]
- average 5-fluorouracil concentration in tumor versus adjacent healthy tissue [1]: 3.2 fold
